Assay [1] relates to Mus musculus. Briefly: Protection against PTZ-induced convulsions in mouse at 300 mg/kg, ip after 0.5 hrs by scPTZ assay. Format: functional, organism-based. On the set-up: dose 300 mg/kg. The method, boiled down: (§1)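 Mice received test drug, positive control or vehicle (DMSO) intraperitoneally 30 min before a subcutaneous PTZ injection at 80 mg/kg. The end-point was clonic seizure lasting more than 5 s. Tested up to 300 mg/kg. Run in triplicate (n = 3). ED50 in mg/kg was found by non-linear regression, as mean with 95% confidence intervals.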

For assay [2], the system named is Mus musculus. In words: Protection against electroshock-induced convulsions in mouse up to 300 mg/kg, ip after 0.5 hrs by MES assay. Format: functional, organism-based. On the set-up: dose 300 mg/kg. The method, boiled down:
(§2)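 Mice were dosed intraperitoneally with test drug, positive control or vehicle (DMSO) 30 min before electroshock at 50 mA for 0.2 s. The end-point was the hind limb tonic extensor component. Doses up to 300 mg/kg. Done in triplicate (n = 3). ED50 in mg/kg was derived by non-linear regression and given as mean with 95% confidence intervals.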

In assay [3] the test system is Mus musculus. In words: Protection against PTZ-induced convulsions in ip dosed mouse after 0.5 hrs by scPTZ assay. The format is functional. The essentials: as §1
The subject of assay [4] is Mus musculus. In words: Protection against electroshock-induced convulsions in mouse at 300 mg/kg, ip after 0.5 hrs by MES assay. Format: functional, organism-based. The arrangement: dose 300 mg/kg. The method, boiled down:
as §2

The test system of assay [5] is Mus musculus. Briefly: Protection against electroshock-induced convulsions in ip dosed mouse after 0.5 hrs by MES assay. Format: functional. The essentials: as §2
Assay [6] concerns Mus musculus. In words: Protection against PTZ-induced convulsions in mouse up to 300 mg/kg, ip after 0.5 hrs by scPTZ assay. Format: functional, organism-based. On the set-up: dose 300 mg/kg. The essentials: as §1

15 compounds from ChEMBL document CHEMBL1148686, “Synthesis and anticonvulsant activity of new N-1',N-3'-disubstituted-2'H,3H,5'H-spiro-(2-benzofuran-1,4'-imidazolidine)-2',3,5'-triones” (2006) can be followed below.

Molecules are shown by their SMILES. Activity calls are given as the source filed them. No cut-off for these calls is given here. Bounds are passed on as bounds.

As for `CC(C)N1C(=O)N(C(C)C)C2(OC(=O)c3ccccc32)C1=O` (stereo not given), the outcome in the assay with Mus musculus [1] was Active. The outcome with Mus musculus [2] was inactive.

`CN1C(=O)N(c2ccccc2)C(=O)C12OC(=O)c1ccccc12` (stereo not given) returned a 50% effective dose (ED50) in the assay with Mus musculus [3] of 96.8 mg/kg. The outcome in the assay on Mus musculus [4] was Active.

Take `CCN1C(=O)N(C)C(=O)C12OC(=O)c1ccccc12` (stereo not given): the result with Mus musculus [1] was Active. In the assay with Mus musculus [2], the outcome was inactive.

On to `CCC1(c2ccccc2)C(=O)NC(=O)NC1=O` [PHENOBARBITAL], for which the ED50 in the assay on Mus musculus [3] was 20 mg/kg. In addition, the result in the assay with Mus musculus [2] was inactive.

On to `CN1C(=O)N(c2ccc(F)cc2)C(=O)C12OC(=O)c1ccccc12` (stereo not given), for which the 50% effective dose (ED50) in the assay with Mus musculus [3] was 87.1 mg/kg; in the assay on Mus musculus [5], > 100 mg/kg.

`CN1C(=S)N(c2ccccc2)C(=O)C12OC(=O)c1ccccc12` (stereo not given): the outcome with Mus musculus [1] was Active. Moreover, the outcome in the assay with Mus musculus [2] was inactive.

Take `CCCCN1C(=O)N(CCCC)C2(OC(=O)c3ccccc32)C1=O` (stereo not given): the ED50 with Mus musculus [3] is > 100 mg/kg. For the same compound, the outcome in the assay with Mus musculus [4] was Active.

As to `CCN1C(=O)N(c2ccccc2)C(=O)C12OC(=O)c1ccccc12` (stereo not given), the ED50 with Mus musculus [3] came out at 54.8 mg/kg; in the assay with Mus musculus [5] it was 81 mg/kg.

`O=C1OC2(C(=O)N(C3CCCCC3)C(=O)N2C2CCCCC2)c2ccccc21` (stereo not given): the result with Mus musculus [6] and in the assay with Mus musculus [2] was inactive.

With `CN1C(=O)N(c2ccc(C(F)(F)F)cc2)C(=O)C12OC(=O)c1ccccc12` (stereo not given), the ED50 with Mus musculus [3] and in the assay with Mus musculus [5] was > 100 mg/kg throughout.

Regarding `CCN1C(=O)N(c2ccc([N+](=O)[O-])cc2)C(=O)C12OC(=O)c1ccccc12` (stereo not given), the median effective dose (ED50) with Mus musculus [3] amounted to 41.8 mg/kg. Moreover, the result in the assay with Mus musculus [2] was inactive.

In the assay on Mus musculus [3], `CCN1C(=O)N(c2ccc(OC)cc2)C(=O)C12OC(=O)c1ccccc12` (stereo not given) displayed an ED50 of 82.5 mg/kg. In addition, in the assay with Mus musculus [4], the result was Active.

As for `CCN1C(=O)N(c2ccc(F)cc2)C(=O)C12OC(=O)c1ccccc12` (stereo not given), the ED50 with Mus musculus [3] was 85.8 mg/kg; in the assay with Mus musculus [5], > 100 mg/kg.

As to `O=C1NC(=O)C(c2ccccc2)(c2ccccc2)N1` [PHENYTOIN], it took a dose of 8.1 mg/kg to reach the 50% effect level with Mus musculus [5] (ED50). Besides, the outcome in the assay with Mus musculus [6] was inactive.

Regarding `CCCN1C(=O)N(CCC)C2(OC(=O)c3ccccc32)C1=O` (stereo not given), the ED50 in the assay with Mus musculus [3] is 78.5 mg/kg; in the assay with Mus musculus [5] it was > 100 mg/kg.

As a reminder, the ED50 is the dose at which the effect has come halfway, by size or by number of responders.
